# Assay results from ChEMBL document CHEMBL3421547, “Novel myricetin derivatives: Design, synthesis and anticancer activity” (Eur J Med Chem, 2015).
# The source made the active and inactive calls. The rule behind the calls is not given here.
# How the values were obtained:
# [1] = biological target: Telomerase reverse transcriptase (Homo sapiens, UniProt O14746); test: Inhibition of telomerase in human MDA-MB-231 cells after 24 hrs by TRAP-PCR-ELISA; assay type: cell-based
# Summary of the method: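 MDA-MB-231 cells grown in DMEM with 10% FBS plus penicillin/streptomycin, 5 × 10^4 seeded in T25 flasks and allowed to adhere. Treated 24 h at 60, 20, 6.67, 2.22, 0.74, 0.25 and 0.082, with staurosporine included. Lysed in RIPA 30 min on ice, supernatant taken after 12,000 g spin at 4 °C. Telomerase read by TRAP-PCR-ELISA kit at 490 nm; mean ± SD.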
# MDA-MB-231 [2] = test: Cytotoxicity against human MDA-MB-231 cells after 48 hrs by MTT assay; settings: MDA-MB-231, 48 h
# Bcap37 = test: Cytotoxicity against human Bcap37 cells after 48 hrs by MTT assay; settings: Bcap37, 48 h
# MGC-803 = test: Cytotoxicity against human MGC803 cells after 48 hrs by MTT assay; settings: MGC-803, 48 h
# SGC-7901 = test: Cytotoxicity against human SGC7901 cells after 48 hrs by MTT assay; settings: SGC-7901, 48 h
# MDA-MB-231 [3] = test: Antiproliferative activity against human MDA-MB-231 cells assessed as cell distortion at 1 to 10 uM after 24 to 72 hrs by inverted microscopic analysis; assay type: functional, cell-based
# Summary of the method: (§1)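 MDA-MB-231 seeded at 3 × 10^4 cells/mL in DMEM with 10% FBS and grown 24 h at 37 °C, 5% CO2. Compounds in DMSO added (final DMSO ≤0.1%) at 1 and 10 concentrations for 24, 48 and 72 h. Morphology observed by inverted microscope and photographed in randomly chosen fields.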
# MDA-MB-231 [4] = test: Cell cycle arrest in human MDA-MB-231 cells assessed as accumulation at G0/G1 phase at 1 uM after 48 hrs by flow cytometry (reference value: 40.5 +/- 0.38%); assay type: functional
# MDA-MB-231 [5] = test: Cell cycle arrest in human MDA-MB-231 cells assessed as accumulation at S phase at 1 uM after 48 hrs by flow cytometry (reference value: 34.6 +/- 0.31%); assay type: functional
# MDA-MB-231 [6] = test: Cell cycle arrest in human MDA-MB-231 cells assessed as accumulation at G2 phase at 1 uM after 48 hrs by flow cytometry (reference value: 34.6 +/- 0.31%); assay type: functional
# MDA-MB-231 [7] = test: Down regulation of p65 protein expression in human MDA-MB-231 cells at 1 uM after 48 hrs by Western blotting analysis; assay type: functional, cell-based
# MDA-MB-231 [8] = test: Down regulation of TERT protein expression in human MDA-MB-231 cells at 1 uM after 48 hrs by Western blotting analysis; assay type: functional, cell-based
# Summary of the method: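 MDA-MB-231 cells treated 48 h, with AZT (3.0 mmol/L) as reference. Cells lysed in RIPA and protein measured by BCA; 30 or 50 total protein run on SDS-PAGE and blotted to PVDF. Primary antibodies applied 1 h in TBS/Tween-20 with 3% Marvel (anti-TERT 1:500, β-actin loading control). HRP secondaries, ECL detection.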
# MDA-MB-231 [9] = test: Antiproliferative activity against human MDA-MB-231 cells assessed as breaking and crack at 1 to 10 uM after 24 to 72 hrs by inverted microscopic analysis; assay type: functional, cell-based; summary of the method: as §1
# Telomerase reverse transcriptase, sequence (O14746 whole entry): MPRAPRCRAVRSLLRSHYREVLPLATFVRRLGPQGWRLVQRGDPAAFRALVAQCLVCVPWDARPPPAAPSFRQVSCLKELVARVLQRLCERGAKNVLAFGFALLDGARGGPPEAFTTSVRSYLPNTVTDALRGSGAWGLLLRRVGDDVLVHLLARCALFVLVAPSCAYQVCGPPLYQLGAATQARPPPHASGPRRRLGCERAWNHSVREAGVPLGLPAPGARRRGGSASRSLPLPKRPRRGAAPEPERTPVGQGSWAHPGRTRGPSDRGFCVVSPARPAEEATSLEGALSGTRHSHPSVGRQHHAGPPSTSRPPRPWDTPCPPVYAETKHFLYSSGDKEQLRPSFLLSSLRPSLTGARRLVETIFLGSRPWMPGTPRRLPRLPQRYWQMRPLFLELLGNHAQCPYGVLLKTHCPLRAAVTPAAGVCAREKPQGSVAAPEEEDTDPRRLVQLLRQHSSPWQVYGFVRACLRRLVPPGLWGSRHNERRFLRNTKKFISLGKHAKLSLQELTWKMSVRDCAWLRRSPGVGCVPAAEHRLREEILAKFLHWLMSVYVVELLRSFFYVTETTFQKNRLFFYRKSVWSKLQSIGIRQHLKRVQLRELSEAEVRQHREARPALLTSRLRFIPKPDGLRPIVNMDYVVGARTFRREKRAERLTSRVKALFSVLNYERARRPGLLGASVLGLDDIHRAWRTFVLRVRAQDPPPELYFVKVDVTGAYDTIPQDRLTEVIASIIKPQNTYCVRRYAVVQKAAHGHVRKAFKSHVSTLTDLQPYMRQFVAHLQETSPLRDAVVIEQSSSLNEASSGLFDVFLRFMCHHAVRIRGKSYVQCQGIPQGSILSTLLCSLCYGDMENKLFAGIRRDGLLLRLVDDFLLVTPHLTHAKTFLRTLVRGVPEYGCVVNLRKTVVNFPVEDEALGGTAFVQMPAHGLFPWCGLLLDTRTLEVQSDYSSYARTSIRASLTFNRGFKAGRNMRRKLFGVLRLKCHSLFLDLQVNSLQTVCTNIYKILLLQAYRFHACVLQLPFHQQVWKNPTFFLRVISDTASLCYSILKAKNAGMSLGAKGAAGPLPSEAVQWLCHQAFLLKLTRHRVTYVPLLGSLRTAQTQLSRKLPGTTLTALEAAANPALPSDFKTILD
IC50 [1],SMILES,IC50 (MDA-MB-231 [2]),IC50 (Bcap37),IC50 (MGC-803),IC50 (SGC-7901),further results
40.3 µM,CCN(CC)CCCCOc1c(-c2cc(OC)c(OC)c(OC)c2)oc2cc(OC)cc(OC)c2c1=O,13 µM,,,,
,COc1cc(OC)c2c(=O)c(OCCCN3CCOCC3)c(-c3cc(OC)c(OC)c(OC)c3)oc2c1,2.9 µM,4.68 µM,21 µM,11.2 µM,
35.7 µM,CCN(CC)CCCOc1c(-c2cc(OC)c(OC)c(OC)c2)oc2cc(OC)cc(OC)c2c1=O,,43 µM,40.2 µM,56.9 µM,
0.17 µM,C/C(=C\C(=O)Nc1ccccc1C(=O)O)c1ccc2ccccc2c1,,,,,
,COc1cc(OC)c2c(=O)c(OCC(=O)N/N=C/c3ccc[nH]3)c(-c3cc(OC)c(OC)c(OC)c3)oc2c1,3.75 µM,7 µM,5.61 µM,8.73 µM,
1.82 µM,COc1cc(OC)c2c(=O)c(OCC(=O)N/N=C/c3ccccc3F)c(-c3cc(OC)c(OC)c(OC)c3)oc2c1,3.4 µM,4.09 µM,2.78 µM,7.72 µM,
28.9 µM,COc1cc(OC)c2c(=O)c(OCCCN3CCCC3)c(-c3cc(OC)c(OC)c(OC)c3)oc2c1,,,32.1 µM,,
,COc1cc(OC)c2c(=O)c(OCCCCN3CCN(C)CC3)c(-c3cc(OC)c(OC)c(OC)c3)oc2c1,3.87 µM,4.17 µM,12.2 µM,6.95 µM,
,COc1cc(OC)c2c(=O)c(OCCCCN3CCCC3)c(-c3cc(OC)c(OC)c(OC)c3)oc2c1,10.4 µM,18 µM,18.6 µM,26.8 µM,
,COc1cc(OC)c2c(=O)c(OCC(=O)N/N=C/c3ccc(C)cc3)c(-c3cc(OC)c(OC)c(OC)c3)oc2c1,4.57 µM,5.17 µM,3.51 µM,10.1 µM,
2 µM,COc1cc(OC)c2c(=O)c(OCCCCN3CCCCC3)c(-c3cc(OC)c(OC)c(OC)c3)oc2c1,3.03 µM,2.62 µM,26.8 µM,6.08 µM,
19.7 µM,COc1cc(OC)c2c(=O)c(OCCCN3CCN(C)CC3)c(-c3cc(OC)c(OC)c(OC)c3)oc2c1,30.1 µM,38 µM,,,
0.91 µM,COc1cc(OC)c2c(=O)c(OCC(=O)N/N=C/c3ccco3)c(-c3cc(OC)c(OC)c(OC)c3)oc2c1,1.86 µM,3.11 µM,6.05 µM,5.72 µM,Activity (MDA-MB-231 [3]): Active; Activity (MDA-MB-231 [4]): 44.3%; Activity (MDA-MB-231 [5]): 28.4%; Activity (MDA-MB-231 [6]): 27.4%; Activity (MDA-MB-231 [7]): Active; Activity (MDA-MB-231 [8]): Active
,COc1cccc2c1C(=O)c1c(O)c3c(c(O)c1C2=O)C[C@@](O)(C(=O)CO)C[C@@H]3O[C@H]1C[C@H](N)[C@H](O)[C@H](C)O1 [DOXORUBICIN],2.01 µM,2.87 µM,3.22 µM,3.5 µM,Activity (MDA-MB-231 [9]): Active
,COc1cc(OC)c2c(=O)c(OCC(=O)N/N=C/c3sccc3C)c(-c3cc(OC)c(OC)c(OC)c3)oc2c1,4.47 µM,8.35 µM,7.74 µM,10.2 µM,
3.07 µM,COc1cc(OC)c2c(=O)c(OCCCN3CCCCC3)c(-c3cc(OC)c(OC)c(OC)c3)oc2c1,2.16 µM,2.96 µM,10 µM,16.5 µM,
,COc1cc(OC)c2c(=O)c(OCCCCN3CCOCC3)c(-c3cc(OC)c(OC)c(OC)c3)oc2c1,4.17 µM,5.24 µM,20.6 µM,12.5 µM,
,COc1cc(OC)c2c(=O)c(OCC(=O)N/N=C/c3ccccn3)c(-c3cc(OC)c(OC)c(OC)c3)oc2c1,9.89 µM,18.8 µM,15.3 µM,16.2 µM,

SMILES,IC50 [1],IC50 (MDA-MB-231 [2]),IC50 (Bcap37),IC50 (MGC-803),IC50 (SGC-7901),further results
CC[n+]1c(-c2ccccc2)c2cc(N)ccc2c2ccc(N)cc21 [HOMIDIUM BROMIDE],2.33 µM,,,,,
